Published values of several laboratories.
Protocols differ between the studies behind these lines.

| SMILES | assay | test system | setting | endpoint | value |
| --- | --- | --- | --- | --- | --- |
| N=c1c2c(-c3ccccc3)c(-c3ccccc3)n(Cc3ccccc3)c2ncn1[C@H]1CC[C@H](O)CC1 | metabolic stability | Sprague-Dawley rat, hepatocytes | 1 µM | scaled CLint | 19 mL/min/kg |
| C[C@H]1COCCN1c1nc(NCc2cccnc2C(F)(F)F)c2cccnc2n1 | metabolic stability | rat, hepatocytes | – | hepatocyte CLint | 5 µL/min/10⁶ cells |
| COc1ccnc(C(=O)N[C@H]2COC(=O)[C@H](Cc3ccccc3)[C@@H](OC(=O)C(C)C)[C@H](C)OC2=O)c1OCOC(=O)C(C)C | – | rat | oral | LD50 | > 2000 mg/kg |
| Cc1cc(C)nc(Nc2ncc(C(=O)NCCc3c(C)[nH]c4ccccc34)cn2)c1 | metabolic stability | rat, liver microsomes | 1 µM | microsomal CLint | 185 µL/min/mg |
| Cc1c(C(=O)Nc2ccc(OC(F)(F)F)cc2)nc(-c2ccc(Cl)cc2Cl)n1-c1ccc(OS(=O)(=O)CCC(F)(F)F)cc1 | shake flask | aqueous buffer | pH 7.4 | logD | > 4 |
| C=CCNc1c(O)cc2c(O)c1C[C@@H](C)C[C@H](OC)[C@H](O)[C@@H](C)/C=C(\C)[C@H](OC(N)=O)[C@@H](OC)/C=C\C=C(/C)C(=O)N2 | – | human, plasma | intravenous, 400 mg/m², patients, infusion | clearance | 1630 mL/min |
| NCCCNCCCCNCCCNc1cc2nc(-c3ccccc3Cl)[nH]c(=O)c2cc1F | – | male Sprague-Dawley rat | oral | LD50 | > 1000 mg/kg |
| Nc1nc2[nH]cc(CCc3ccc(C(=O)N[C@@H](CCC(=O)O)C(=O)O)cc3)c2c(=O)[nH]1 | – | human, plasma | intravenous, 500 mg/m², patients | clearance | 81.7 mL/min |
| NC(=O)[C@@H]1CC(F)(F)CN1C(=O)c1ccc(N2CC(F)(F)C2)c(OCC2CC2)n1 | metabolic stability | human, hepatocytes | – | hepatocyte CLint | 14 µL/min/10⁶ cells |
